The results in this text go back to ChEMBL document CHEMBL1125813, “Preparation and anti-HIV activities of aurintricarboxylic acid fractions and analogues: direct correlation of antiviral potency with molecular weight” (J Med Chem, 1991).

In brackets after ≈: the same amount, converted by molar mass. Several values for one entry are separate records, joined by “and”; a condition that tells them apart may be missing. Equal values may be shown once.

A short description of assay [1]: Compound was tested for percent of OKT4A positive cells stained with normal mouse IgG-FITC at a concentration of 100 ug/ml. It is filed as functional. The gist of the method: (§1)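 MT-4 cells, 200 000 in 100 µL PBS, exposed to compound for 10–20 s at 20 °C, then stained with anti-OKT4A-FITC for 20 min at 4 °C. Cells washed, fixed in 0.37% formaldehyde and analysed by cytofluorometry. Positive cells are those brighter than control cells stained with normal mouse IgG-FITC, which monitors nonspecific labelling.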

Assay [2] in a line: Compound was tested for percent of OKT4A positive cells stained with normal mouse IgG-FITC at a concentration of 4 ug/mL. The assay is classed as functional. The gist of the method: as §1
Assay [3] relates to MT4. Put plainly: Inhibitory index for OKT4A mAb binding inhibition in MT-4 cells was determined at a concentration of 100 ug/ml. The assay is classed as functional, Homo sapiens. The gist of the method:
(§2)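 MT-4 cells, 200 000 in 100 µL PBS, exposed to compound for 10–20 s at 20 °C, stained with anti-OKT4A-FITC for 20 min at 4 °C, washed, formaldehyde-fixed and read by flow cytometry. Index = 1 − (MF with compound − MF IgG-FITC control)/(MF OKT4A only − MF IgG-FITC control), from mean fluorescence intensity.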

The subject of assay [4] is HuT78. Nature of the assay: Compound was tested for reduce the number of gaint cells in HIV-1 infected HUT-78 cells cocultured with MOLT -4 cells. The assay is classed as functional, cell-based, Homo sapiens. Put shortly: (§3)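 HUT-78 cells persistently infected with HIV-1 or HIV-2 cocultured with uninfected MOLT-4 (CD4+) cells alongside compound. Syncytium formation and bystander-cell destruction assessed by flow cytometry. IC50 taken as the concentration cutting giant-cell number by 50%.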

Assay [5] has as its system HuT78. Nature of the assay: Compound was tested for reduce the number of gaint cells in HIV-2 infected HUT-78 cells cocultured with MOLT -4 cells. The assay is classed as functional, cell-based, Homo sapiens. The gist of the method:
as §3

The subject of assay [6] is MT4. Put plainly: Inhibitory concentration for cytopathicity of HIV-2 (LAV-2ROD) in MT-4 cells. It is filed as functional, cell-based, Homo sapiens. Put shortly:
(§4)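 MT-4 cells infected with HIV-1 (HTLV-IIIB) or HIV-2 (LAV-2ROD) at 100–500-fold the dose infecting 50% of cells, then cultured with compound. Protection from cytopathicity gives the IC50 (50% inhibitory concentration). Means of at least three experiments.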
For orientation: Protection from cytopathic effect is a common read-out in antiviral testing.

The test system of assay [7] is MT4. Put plainly: Inhibitory index for OKT4A mAb binding inhibition in MT-4 cells was determined at a concentration of 0.8 ug/ml. The assay is classed as functional, Homo sapiens. Put shortly:
as §2

The subject of assay [8] is MT4. Put plainly: Inhibitory index for OKT4A mAb binding inhibition in MT-4 cells was determined at a concentration of 4 ug/ml. It is filed as functional, Homo sapiens. The gist of the method: as §2
Assay [9] in a line: Compound was tested for percent of OKT4A positive cells stained with normal mouse IgG-FITC at a concentration of 0.16 ug/ml. The assay is classed as functional. The gist of the method: as §1
The subject of assay [10] is MT4. Put plainly: Inhibitory index for OKT4A mAb binding inhibition in MT-4 cells was determined at a concentration of 20 ug/ml. The assay is classed as functional, Homo sapiens. The gist of the method: as §2
The nature of assay [11]: Compound was tested for percent of OKT4A positive cells stained with normal mouse IgG-FITC at a concentration of 0.8 ug/ml. It is filed as functional. The gist of the method: as §1
The subject of assay [12] is CCRF-CEM. Nature of the assay: Inhibitory concentration for cytopathicity of HIV-1 (HTLV-111B) in CEM cells. It is filed as functional, cell-based, Homo sapiens. The gist of the method: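 CEM cells infected with HIV-1 (HTLV-IIIB) and cultured with compound. Protection from cytopathicity measured by XTT tetrazolium viability assay. IC50 is the concentration giving 50% inhibition. Means of two to four experiments.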

For assay [13], the system named is MT4. Nature of the assay: Inhibitory index for OKT4A mAb binding inhibition in MT-4 cells was determined at a concentration of 0.16 ug/ml. It is filed as functional, Homo sapiens. The gist of the method: as §2
The test system of assay [14] is MT4. Nature of the assay: Inhibitory concentration for cytopathicity of HIV-1 (HTLV-111B) in MT-4 cells. The assay is classed as functional, cell-based, Homo sapiens. The gist of the method:
as §4

The nature of assay [15]: Compound was tested for percent of OKT4A positive cells stained with normal mouse IgG-FITC at a concentration of 20 ug/ml. The assay is classed as functional. The gist of the method:
as §1

For assay [16], the system named is MT4. Nature of the assay: Inhibitory concentration for cell viability in mock-infected MT-4 cells. It is filed as functional, cell-based. Particulars: Homo sapiens. Put shortly:
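MT-4 cells mock-infected and cultured with compound. Viability measured by MTT tetrazolium colorimetric read-out. Value is the 50% cytotoxic concentration. MT-4 data are means of at least three experiments.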

The test system of assay [17] is MT-4 (human). Nature of the assay: Inhibitory index of HIV-1 binding to MT-4 cells was determined at a concentration of 25 ug/mL.

Consider `O=C(O)C1=CC(=C(c2ccc(O)c(C(=O)O)c2)c2ccc(O)c(C(=O)O)c2)C=CC1=O` [AURINTRICARBOXYLIC ACID], for which the Activity was found to be 2.7 in assay [1]; 9.2 in assay [2]; 0.97 in [3]; 0.26 in assay [7]; 0.91 in [8]; 99.5 in [9]. Also, the Activity in [10] came to 0.98; in [11] it was 99.2; in assay [13] it was 0; in [15], 1.8. In addition, the IC50 is 4 µg/mL (≈ 9.47 µM) in assay [4]; 4 µg/mL (≈ 9.47 µM) in assay [5] (Homo sapiens, HuT78, read-out: IC50); 4 µg/mL (≈ 9.47 µM) in [5] (hut78); 0.85 µg/mL (≈ 2.01 µM) in [6] (Homo sapiens, MT4, read-out: IC50); 1.3 µg/mL (≈ 3.08 µM) in [6] (mt4); 2.1 µg/mL (≈ 4.97 µM) in assay [12] (Homo sapiens, CCRF-CEM, read-out: IC50). The IC50 in [12] (ccrf-cem) was 1.2 µg/mL (≈ 2.84 µM); in assay [14], 1.1 µg/mL and 0.5 µg/mL; in [16], 280 µg/mL (≈ 663 µM). Also, the Inhibitory index in assay [17] was 0.99.

Broadly, the IC50 is the concentration that inhibits the measured activity by half.
